# Source: paper PMC11059122 (iScience, 2024)
# Read-outs that look alike come from different tables or passages of the source.
# What was measured:
# MCL1 in OCI-AML3 cells = experiment: MCL1 levels in OCI-AML3 cells; format: cell-based, human; settings: OCI-AML3, 1 μM each, 4 h, Western blot
# Outline: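 OCI-AML-3 cells (RPMI 1640 + 20% FBS) exposed to test compound, venetoclax, or both co-dosed; sampled 4 h post treatment. RIPA lysis 30 min at 4°C, centrifugal clarification, BCA protein assay, reducing SDS-PAGE, immunoblot with extended-duration chemiluminescent substrate; bands quantified by densitometry. Mean ± standard deviation.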
# p53 WT cell lines [1] = settings: read-out: IC50 in cellular viability assays of p53 WT cell lines; cited from earlier work
# MM.1S cells [2] = experiment: MM.1S cell viability; format: cell-based, human
# p21 in MM.1S cells = experiment: Time course of p21 levels in MM.1S cells; format: cell-based, human; settings: time course 2-24 h
# Outline: (§1)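 MM.1S cells (RPMI 1640, 10% FBS, 1% L-glutamine) treated with test compound and sampled over a time course. Lysis in RIPA 30 min at 4°C, centrifugal clarification, BCA normalisation, reducing SDS-PAGE and immunoblot for p53 and p21. Chemiluminescent detection, densitometric band quantification; signal relative to DMSO-treated cells, mean ± standard deviation.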
# MRC5 cells = experiment: MRC5 live-cell imaging; format: cell-based, human; settings: 1 μM
# Outline: (§2)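 IncuCyte S3 real-time growth, 4× objective: MRC5 (EMEM + 10% FBS, 4,000 cells/well) or MM.1S (RPMI 1640 + 10% FBS, 24,000 cells/well) seeded overnight, then exposed to test compound, idasanutlin or DMSO. Images every 6 h for 120 h from treatment start; growth expressed as phase object confluence.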
# recombinant human USP7 = recombinant human USP7 (Homo sapiens, UniProt Q93009); experiment: In vitro USP7 activity assay; format: biochemical
# Outline: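 Test compound, 4-fold 10-point series from 2.5 µM top, pre-incubated 30 min at room temperature with 167 pM Sf21-baculovirus-expressed human USP7 in 20 mM HEPES pH 7.3, 150 mM NaCl, 1 mM TCEP, 125 µg/mL BSA, 0.4% DMSO. Ubiquitin-rhodamine added to 160 nM final; reaction 90 min at room temperature, acetic acid stop. Fluorescence 485/520 nm. % inhibition vs DMSO and no-enzyme controls; IC50 from curve fit; triplicate.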
# MM.1S cells [3] = experiment: MM.1S live-cell imaging; format: cell-based, human; settings: 1 μM, 5 days
# Outline: as §2
# [4] = system: p53 levels in MM.1S cells; experiment: Meso Scale Discovery total p53 assay in MM.1S cells; format: cell-based; settings: Homo sapiens, MM1.S, 4 h, read-out: MM.1S p53 EC50
# Outline: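 MM.1S cells plated at 1×10⁶/well overnight, then exposed 4 h to test compound, 4-fold 9-point series spanning 20 µM to 0.0003 µM, or DMSO (0.1% final). Total p53 in whole-cell lysate measured by Meso Scale Discovery immunoassay kit. p53 signal plotted against concentration and fitted for EC50.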
# MV4-11 tumors = experiment: MV4-11 cell-line-derived xenograft mouse model; format: in vivo; settings: for tumor growth inhibition: MV4-11 tumors, oral, 24 days
# Outline: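 Female CB-17 SCID mice (6-9 wk, 18-23 g) implanted s.c. in right flank with 10×10⁶ MV4-11 cells in PBS/Matrigel 50/50. Oral gavage dosing; tumour and body weight twice weekly. Final-day urine collected at three intervals, diluted 1:50, mouse MIC-1 ELISA (OD450 minus OD570, standard curve). Tumours removed 4 h after last dose, RIPA-homogenised, p53 and p21 by Western blot.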
# MM.1S tumors = experiment: MM.1S cell-line-derived xenograft mouse model; format: in vivo
# Outline: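 Female CB-17 SCID mice (6-9 wk, 18-23 g) implanted s.c. in right flank with 5×10⁶ MM.1S cells in PBS/Matrigel 50/50. Randomised at mean tumour ~105 mm³; test compound by oral gavage; tumour and body weight measured twice weekly. Final-day urine at three intervals, diluted 1:50, mouse MIC-1 ELISA (OD450 minus OD570, standard curve). Tumours harvested 2 h post last dose, RIPA-homogenised, p53/p21 Western blot.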
# RKO-E6 cells = experiment: RKO-E6 cell viability; format: cell-based, human
# p53 in MM.1S cells = experiment: Time course of p53 levels in MM.1S cells; format: cell-based, human; settings: for maximum increase of p53 above DMSO-treated cells: time course 2-24 h
# Outline: as §1
# [5] = system: 44 DUBs (DUBprofiler panel); experiment: DUB selectivity profiling; format: biochemical; settings: 10 μM compound
# p53 WT cell lines [6] = experiment: Cellular viability assays of p53 WT cell lines; format: cell-based; settings: read-out: IC50 in cellular viability assays of p53 WT cell lines
# RKO cells = experiment: RKO cell viability; format: cell-based; settings: Homo sapiens, 72 h, read-out: RKO IC50
# [7] = MV4-11 CDX, 4 h post final dose, Western blot
# [8] = MM.1S CDX, 2 h post final dose, Western blot
# recombinant human USP7, sequence (Q93009 whole entry): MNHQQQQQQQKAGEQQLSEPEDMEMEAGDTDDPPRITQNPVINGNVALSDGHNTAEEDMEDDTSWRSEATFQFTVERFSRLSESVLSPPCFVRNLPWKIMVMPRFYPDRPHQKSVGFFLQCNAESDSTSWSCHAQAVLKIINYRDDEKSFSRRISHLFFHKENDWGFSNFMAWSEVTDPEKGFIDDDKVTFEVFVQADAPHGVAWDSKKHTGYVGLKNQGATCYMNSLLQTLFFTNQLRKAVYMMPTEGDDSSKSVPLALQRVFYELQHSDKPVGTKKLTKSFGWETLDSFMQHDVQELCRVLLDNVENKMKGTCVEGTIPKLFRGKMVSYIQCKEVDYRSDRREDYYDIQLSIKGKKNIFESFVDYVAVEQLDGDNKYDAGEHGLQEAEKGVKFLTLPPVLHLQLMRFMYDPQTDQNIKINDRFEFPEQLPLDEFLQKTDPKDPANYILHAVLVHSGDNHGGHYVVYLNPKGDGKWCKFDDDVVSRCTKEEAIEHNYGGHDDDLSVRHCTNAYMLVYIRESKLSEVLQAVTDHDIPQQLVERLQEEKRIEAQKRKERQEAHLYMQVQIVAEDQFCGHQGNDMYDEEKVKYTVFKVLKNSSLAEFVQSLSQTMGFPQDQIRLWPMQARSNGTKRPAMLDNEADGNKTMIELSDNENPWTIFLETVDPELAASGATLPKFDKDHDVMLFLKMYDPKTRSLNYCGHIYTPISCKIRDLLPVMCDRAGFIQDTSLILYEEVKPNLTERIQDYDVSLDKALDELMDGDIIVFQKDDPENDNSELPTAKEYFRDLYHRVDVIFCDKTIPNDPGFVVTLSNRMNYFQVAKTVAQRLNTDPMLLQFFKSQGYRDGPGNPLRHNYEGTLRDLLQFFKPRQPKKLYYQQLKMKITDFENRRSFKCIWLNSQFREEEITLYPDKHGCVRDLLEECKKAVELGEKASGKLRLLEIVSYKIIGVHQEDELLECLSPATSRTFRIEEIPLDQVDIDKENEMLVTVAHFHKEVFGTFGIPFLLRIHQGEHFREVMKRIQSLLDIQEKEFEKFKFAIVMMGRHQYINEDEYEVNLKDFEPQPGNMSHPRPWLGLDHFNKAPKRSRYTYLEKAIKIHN
smiles,measurement,setting,value
CC1(C)CCC(CN2CCN(c3ccc(C(=O)NS(=O)(=O)c4ccc(NCC5CCOCC5)c([N+](=O)[O-])c4)c(Oc4cnc5[nH]ccc5c4)c3)CC2)=C(c2ccc(Cl)cc2)C1 [Venetoclax],effect on MCL1 levels,MCL1 in OCI-AML3 cells,increase in MCL1 levels
CC(=O)c1cc([N+](=O)[O-])c(Sc2ccc(F)cc2F)s1 [P22077],IC50,p53 WT cell lines [1],> 1 µM
"O=C1CCC(=O)N1Cc1cc2nccc(-c3cc(Cl)cc4c3N([C@@H]3CNC5(CCC5)C3)CCC4)c2s1 [FX1-5303, (S)-1-((7-(6-chloro-1-(5-azaspiro[3.4]octan-7-yl)-1,2,3,4-tetrahydroquinolin-8-yl)thieno[3,2-b]pyridin-2-yl)methyl)pyrrolidine-2,5-dione]",IC50,"MM.1S cells [2]; Homo sapiens, MM1.S, 72 h, read-out: MM.1S viability IC50",0.015 µM
same,maximum increase of p21 above DMSO-treated cells,p21 in MM.1S cells,~6 fold
same,increase in cell confluency over the 5-day time course,MRC5 cells,increased monotonically
same,IC50,recombinant human USP7,0.00029 µM
same,growth of the MM.1S cancer cell line,MM.1S cells [3],fully inhibited growth
same,EC50,[4],0.0056 µM
same,p21 levels in tumors vs untreated mice,MV4-11 tumors; [7],significantly higher
same,p53 levels in tumors,MV4-11 tumors; [7],elevated
same,MIC-1 in urine,"MV4-11 tumors; MV4-11 CDX, day 24, three time periods, ELISA",elevated levels
same,tumor growth inhibition,MV4-11 tumors; 30 mg/kg twice daily,68%
same,tumor growth inhibition,MV4-11 tumors; 40 mg/kg twice daily,72%
same,p21 levels in tumors vs untreated mice,MM.1S tumors; [8],significantly higher
same,p53 levels in tumors,MM.1S tumors; [8],elevated
same,MIC-1 in urine,"MM.1S tumors; MM.1S CDX, day 24, three time periods, ELISA",elevated levels
same,tolerability,"MM.1S tumors; MM.1S and MV4-11 CDX mouse models, oral dosing",generally well-tolerated
same,tumor growth inhibition,"MM.1S tumors; MM.1S tumors, 30 mg/kg twice daily, oral, 24 days",95%
same,shift of IC50 in RKO-E6 cells relative to the parental RKO cell line,RKO-E6 cells,essentially unchanged
same,time of peak p53 levels after treatment,p53 in MM.1S cells,2 to 6 h
same,p53 elevation after 24h of treatment,p53 in MM.1S cells,returns nearly to basal levels
same,maximum increase of p53 above DMSO-treated cells,p53 in MM.1S cells,approximately 3 fold
same,inhibition in a panel of 44 DUBs,[5],only USP7 was inhibited
same,IC50,p53 WT cell lines [6],< 0.05 µM
same,IC50,RKO cells,3.4 µM
"COc1cc(C(=O)O)ccc1NC(=O)[C@@H]1N[C@@H](CC(C)(C)C)[C@](C#N)(c2ccc(Cl)cc2F)[C@H]1c1cccc(Cl)c1F [Idasanutlin, reference compound]",inhibition of MM1.S cell viability compared with FX1-5303,"MM.1S cells [2]; three days, CTG",equipotently
same,maximum increase of p21 above DMSO-treated cells,p21 in MM.1S cells,~80 fold
same,increase in cell confluency over the 5-day time course,MRC5 cells,less than 10%
same,growth of the MM.1S cancer cell line,MM.1S cells [3],fully inhibited growth
same,shift of IC50 in RKO-E6 cells relative to the parental RKO cell line,RKO-E6 cells,over 50 fold
same,p53 elevation after 24h of treatment,p53 in MM.1S cells,approximately 14 fold
same,maximum increase of p53 above DMSO-treated cells,p53 in MM.1S cells,approximately 20 fold
same,IC50,RKO cells,0.17 µM
